A selection: hits, their analogues and other compounds. The true share with any hit is near 4.2%.
ANO1 block – mouse TMEM16A channel inhibition, primary screen | HEK293 TMEM16A/YFP iodide influx fluorescence, ionomycin | normalized B-score (activity score, 25-100; higher = stronger inhibition) at 10 µM | actives 1.2% (n = 310,000) | AID 588511;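 active = ratio plate-corrected score three or more library SD toward inhibition, starting fluorescence score within five deviations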;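 note: score derived from kinetic fluorescence span divided by baseline fluorescence per well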
Lipid droplet – modulators of hepatic lipid droplet formation. AID 1656. AML12 mouse hepatocytes, oleate lipid droplets, BODIPY imaging. actives 0.4% (n = 240,000). inhibition, % at 6.5 µM;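 active = lipid droplet intensity inhibited by at least 50%, with more than 500 cells counted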
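Test system: AML12 mouse liver cells; schedule: overnight exposure; technique: high-content imaging of BODIPY-stained droplets and DAPI nuclei; read-out: % inhibition of corrected integrated BODIPY droplet signal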
XBP1 UPR activ – adaptive UPR (XBP1) activation; CHO-XBP1 luciferase reporter, IRE1-XBP1 UPR activation, luminescence; percent of tunicamycin response, DMSO as zero; activation, % at 20 µM; actives 0.33% (n = 330,000);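 active = versus positive control, 20 µM dose yields 30% or more activation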
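Material: CHO-XBP1 cells stably carrying IRE1-XBP1-driven luciferase reporter / Amount: 1000 cells per well / Compound: 20 µM, 1% DMSO / Times: 6 h treatment, 37 °C / Detection: luciferase luminescence / Measure: % activation of reporter signal versus tunicamycin and DMSO controls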
CHOP inhibitor – blocks CHOP induction under ER stress. CHO-K1 CHOP-promoter luciferase, tunicamycin-induced, 15-18 h. inhibition, % at 10 µM. actives 3.8% (n = 220,000). AID 2732;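 active = compounds that reduced the stress-induced luciferase reporter signal by more than about 70% of percent inhibition, limit read from the data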
ANO1 activ – activates or potentiates the mouse TMEM16A chloride channel | AID 623877 | Q8BHY3 | HEK293 TMEM16A/YFP-H148Q/I152L, iodide quench fluorescence; stronger effect = lower value | B-score at 10 µM | actives 0.3% (n = 340,000);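 active = fluorescence-ratio B-score plate-corrected deviation score at least 3 library SD below zero, with starting fluorescence score within 5 deviations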;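 note: channel opened by trigger with iodide after compound preincubation; score built on the fluorescence ratio of max minus min over baseline; more negative score means more quench and so TMEM16A activation or potentiation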
CHOP UPR activ – apoptotic UPR (CHOP) activation. CHO-CHOP luciferase reporter, luminescence; percent of tunicamycin response over DMSO baseline. activation, % at 10 µM. actives 0.34% (n = 330,000);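 active = at 10 µM dose, activation of 40% or more, normalized to positive control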
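Assay system: CHO-CHOP cells, stable luciferase reporter of PERK-eIF2a-CHOP signalling / Buffer or medium: F12 plus 10% serum / Compound dosing: one dose, 10 µM in 0.5% DMSO / Times: 6 h compound treatment, 37 °C / Technique: luciferase luminescence / Read-out: % reporter activation, DMSO baseline versus tunicamycin full activation / Benchmarks: tunicamycin and DMSO controls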
Of the large screens only hits and unclear results are named; the others gave an inactive call.

O=C(O)c1ccc(/C=N/N2CCN(C3c4ccccc4-c4ccccc43)CC2)cc1	none
CC(C)Sc1nc2c(cnn2-c2ccc(F)cc2)c(=O)[nH]1	none
c1ccc(-c2nn3c(C4CCCCC4)nnc3s2)cc1	CHOP inhibitor 77.9 (no result: Lipid droplet)
COC(=O)c1ccc(/C(O)=C(\C#N)c2nc3ccccc3s2)cc1	ANO1 block 25 (no result: Lipid droplet)
COc1ccc2oc(=Nc3ccccc3)c(-c3nc4ccccc4[nH]3)cc2c1	CHOP inhibitor 86
Cc1ccc2nc(-c3cc(N)cc(N)c3)oc2c1	CHOP inhibitor 79 (no result: Lipid droplet)
COc1ccc(C(=O)/C(=C/O)N=Nc2ccc(F)cc2)cc1	none
Cc1cc(OCC(=O)NCC(c2cccs2)N2CCOCC2)ccc1C(C)C (centres undefined)	none (no result: Lipid droplet, CHOP inhibitor)
O=c1[nH]c(CN2CCc3ccccc32)nc2scc(-c3cccs3)c12	CHOP inhibitor 88 (no result: Lipid droplet)
COc1ccccc1-n1c(=O)c(C#N)c(-c2ccc([N+](=O)[O-])cc2)c2cc(C(=O)c3cc(F)ccc3O)cnc21	none
C#CCN1C(=O)C2(OCCO2)c2ccccc21	none (no result: CHOP inhibitor)
C/C(=N/O)c1cc(C(C)(C)C)c(O)c(C(C)(C)C)c1	CHOP inhibitor 86.2
NC(N)=NN=C1CCC(c2ccccc2)CC1 (centres undefined)	none (no result: CHOP inhibitor)
CCC(=O)OCCNc1cc(Sc2nc3ccccc3[nH]2)c2nonc2c1[N+](=O)[O-]	CHOP inhibitor 109.3 (no result: XBP1 UPR activ, CHOP UPR activ)
CCN(c1ccccc1)S(=O)(=O)c1ccc(NC(=O)c2nc(S(C)(=O)=O)ncc2Cl)cc1	ANO1 activ -7.6 (no result: CHOP inhibitor)
Cc1cc2cc(CNC(=O)c3ccco3)ccc2n1C	none
COc1ccc(-c2cc3nc(C)n(N)c(=O)c3s2)cc1	CHOP inhibitor 102
CCCN(c1ccc(C(C)C)cc1)S(=O)(=O)c1c(C)noc1C	CHOP inhibitor 76
COC(=O)c1c(NC(=O)CN2CCN(Cc3ccc4c(c3)OCO4)CC2)sc(C)c1C	CHOP inhibitor 80 (no result: Lipid droplet)
CC(C)C1C(c2ccccc2)N(C)C(c2ccccc2)CC1(O)c1ccccc1 (centres undefined)	CHOP inhibitor 73
O=C(c1ccc(-c2ccccc2)cc1)C1CCCN(Cc2ccncc2)C1 (centres undefined)	ANO1 block 100
Cn1c(=NC(=O)c2ccco2)sc2ccccc21	none
COc1ccc(OCC(O)CN2CC(C)OC(C)C2)cc1 (centres undefined)	none (no result: CHOP inhibitor)
Cc1ccccc1CN1CCN(S(=O)(=O)c2ccc(F)cc2)CC1	CHOP inhibitor 88
FC(F)(F)Oc1ccc(NC(=S)Nc2ccc(OC(F)(F)F)cc2)cc1	ANO1 block 25
Fc1cccc2sc(Nc3nc4ccccc4s3)nc12	CHOP inhibitor 85
NC(=S)N/N=C1\CC(n2nnn(-c3cccc(Cl)c3)c2=S)C2COC1O2 (centres undefined)	ANO1 activ -5.6
CC1(C)Oc2ccc(C(=O)NNC(=O)Nc3ccccc3)cc2NC1=O	none (no result: CHOP inhibitor)
O=C(c1ccc(COc2ccc(Cl)cc2)o1)N1CCN(Cc2ccc3c(c2)OCO3)CC1	ANO1 block 25
CN(CC(=O)O)Cc1oc(CO)cc(=O)c1O	none (no result: ANO1 block, Lipid droplet, XBP1 UPR activ, CHOP inhibitor, CHOP UPR activ)
CN=c1scc(-c2ccc(F)cc2)n1/N=C/c1ccc(O)c(O)c1	CHOP inhibitor 72 (no result: ANO1 block)
O=C(CC(c1ccccc1)c1ccccc1)Nc1ccc(C(=O)O)cc1	none (no result: CHOP inhibitor)
O=S(=O)(NC1CCCCC1N1CCN(c2ccccc2F)CC1)c1ccc(Cl)cc1 (centres undefined)	ANO1 activ -40 (no result: CHOP inhibitor)
O=C1N=c2ccccc2=C1c1c(O)n(-c2cccc(F)c2)[nH]c1=O	CHOP inhibitor 73 (no result: XBP1 UPR activ, CHOP UPR activ)
O=C1C=C(Nc2ccc(Cl)cc2)CC(c2ccc(Cl)cc2)C1 (centres undefined)	none
COc1ccc(N2CCN(C(CNC(=O)C(=O)NCCC3=CCCCC3)c3ccco3)CC2)cc1 (centres undefined)	CHOP inhibitor 87
O=C(CCl)NC(=O)NC12CC3CC(CC(C3)C1)C2	CHOP inhibitor 103 (no result: XBP1 UPR activ, CHOP UPR activ)
Cc1noc(C)c1C(=O)NC(C)c1ccc(Cl)cc1Cl (centres undefined)	none
CC1CCCN(c2ccc3nncn3n2)C1 (centres undefined)	none (no result: Lipid droplet, CHOP inhibitor)
N#CC1(NC(=O)COc2cccnc2[N+](=O)[O-])CCCCC1	none (no result: ANO1 block, Lipid droplet, CHOP inhibitor)
Cc1cc(C(=O)O)ccc1-c1ccc(/C=C2\NC(=O)N(Cc3ccccc3Cl)C2=O)o1	CHOP inhibitor 73
O=C(CN1C(=O)COc2ccccc21)N1CCN(C2CCCCC2)CC1	none (no result: CHOP inhibitor)
O=C(Nc1nnc(Cc2ccccc2F)s1)Nc1ccccc1F	none (no result: CHOP inhibitor)
Cc1cc(C(=O)NNC(=O)C(C)(C)Oc2ccc(Cl)cc2)c(C)o1	none (no result: ANO1 block, Lipid droplet, CHOP inhibitor)
O=C(c1cc(-c2ccc(Cl)cc2)on1)N1CCOCC1	none
COc1ccc(C2c3c(ncn(CCN4CCOCC4)c3=N)Oc3ccc4ccccc4c32)cc1 (centres undefined)	none
O=C(Nc1ccc(OC(F)F)c(Cl)c1)C(c1ccccc1)c1ccccc1	CHOP inhibitor 70.2
CCCC(=O)NC(c1ccco1)c1cc(Cl)c2cccnc2c1O (centres undefined)	none
O=C(NC1CCCC1)c1cc2nc(-c3ccccc3)cc(-c3ccccc3)n2n1	none
CCCCCCCOC(=O)C[N+](C)(C)CCOC1CC2CCC1(C)C2(C)C (centres undefined)	CHOP inhibitor 93 (no result: ANO1 block, XBP1 UPR activ, CHOP UPR activ)
CNC(=O)CN1C(=O)C2C3C=CC(C3)C2C1=O (centres undefined)	CHOP inhibitor 78
O=[N+]([O-])c1ccc(S(=O)(=O)NCC(c2ccco2)N2CCc3ccccc3C2)cc1 (centres undefined)	none (no result: Lipid droplet, CHOP inhibitor)
CC(C)(C)c1ccc(S(=O)(=O)N2CCN(CC(=O)N3CC(=O)Nc4ccccc43)CC2)cc1	ANO1 activ -38 (no result: ANO1 block, Lipid droplet, CHOP inhibitor)
O=C(Cc1ccccc1)Nc1nc(=O)c2ccccc2s1	none (no result: Lipid droplet)
CCCCc1cc(=O)oc2cc(C)cc(OCC(=O)NCC3CCC(C(=O)O)CC3)c12 (centres undefined)	none (no result: CHOP inhibitor)
CC(C)Cc1nc(N2CCN(C(=O)c3ccccc3)CC2)c(C#N)c2c1CCC2	CHOP inhibitor 80 (no result: Lipid droplet)
COc1ccc(NC(=O)CN(C)C(=O)CN2C(=O)c3ccc([N+](=O)[O-])cc3C2=O)cc1	none (no result: CHOP inhibitor)
CCOC(=O)c1c(NC(=O)Cn2c(C)nc3ccccc32)sc2c1CCC2	none
CC(C)OC(=O)NCCOC(=O)Nc1ccc(Cl)cc1	none
CC(Oc1ccc(F)cc1)C(=O)Nc1ccc2ccccc2c1 (centres undefined)	none
OC1(c2cccc(C(F)(F)F)c2)CCN(c2ccc(-c3ccccc3)nn2)CC1	CHOP inhibitor 85
CC(C)(C)OC(=O)[C@H](Cc1ccccc1)NC(=O)c1nc[nH]c1C(=O)N[C@@H](Cc1ccccc1)C(=O)OC(C)(C)C	none

Assay outcomes as filed in PubChem BioAssay.
